Most compounds without a hit are left out; they make up all but 3.1% or so of the library.
PP1 counter: PP1-alpha phosphatase inhibitors, primary screen, counter-screen for PP5 inhibitor project, biochemical, fluorescence, OMFP substrate, single point; AID 2235, 2010; actives 0.9% (n = 320,000); inhibition, % at 6.7 µM; purified PP1alpha; Serine/threonine-protein phosphatase PP1-alpha catalytic subunit (Homo sapiens), P62136;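 active = inhibition above the mean inhibition of all tested compounds plus 3 SD, computed separately for each screening campaign, cut at about 15% in these data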
Fh CTSL1 inh: Fasciola hepatica cathepsin L1 inhibitors, primary screen, counter-screen for PFM18AAP inhibitor project, biochemical, QFRET, fluorogenic peptide substrate | recombinant F. hepatica cathepsin L1, Z-Leu-Arg-MCA fluorescence | inhibition, % at 5.96 µM | actives 0.49% (n = 300,000);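 active = inhibition above the mean of all tested compounds plus 3 SD, set per screening campaign, cut at about 17% in these data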
HCV core dimer: inhibitors of HCV core protein dimerization, primary screen, biochemical, TR-FRET, high-throughput; TR-FRET GST/Flag-core106 dimerization, 1536-well; inhibition, % at 5 µM; actives 0.33% (n = 300,000); AID 1899, 2009;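 active = inhibition above the mean of all tested compounds plus 3 SD, set per screening campaign, cut at about 45% in these data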
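System – GST-tagged and Flag-tagged HCV core protein residues 1-106 · Repeats – one well for each compound · Technique – TR-FRET 671 and 617 nm emission · Doses – one concentration, 5 µM, in 0.5% DMSO · Times – 4 h, 22.5 °C incubation · Also added – Eu donor and XL665 acceptor anti-tag antibodies · Measure – percent inhibition of core106 dimerization signal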
Myeloid diff 2: induction of myeloid progenitor differentiation, primary screen, cell-based, flow cytometry, MLPCN library; calls only at 10 µM; actives 1% (n = 360,000); ER-HoxA9 myeloid progenitors, lysozyme-GFP differentiation;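 active = normalized GFP-positive differentiation at or above the plate's own cutoff, the solvent-only control mean plus 3 SD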;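 note: cells exposed to compound for four days before flow analysis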
NadD inh: inhibitors of S. aureus NadD, primary screen, biochemical, colorimetric, uHTS. Nicotinate-nucleotide adenylyltransferase NadD (Staphylococcus aureus N315). purified NadD enzyme, colorimetric absorbance read-out. inhibition, % at 20 µM. actives 0.78% (n = 360,000); in the data active = inhibition above about 26%
PP5 primary: PP5 phosphatase inhibitors, primary screen, biochemical, fluorescence. inhibition, % at 6.7 µM. purified PP5c, OMFP substrate fluorescence. Serine/threonine-protein phosphatase 5 (Homo sapiens), P53041. actives 0.18% (n = 320,000);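 active = inhibition above the campaign's mean inhibition across all tested compounds plus 3 SD, cut at about 9.5% in these data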
Target sequence (P53041 whole entry, looked up): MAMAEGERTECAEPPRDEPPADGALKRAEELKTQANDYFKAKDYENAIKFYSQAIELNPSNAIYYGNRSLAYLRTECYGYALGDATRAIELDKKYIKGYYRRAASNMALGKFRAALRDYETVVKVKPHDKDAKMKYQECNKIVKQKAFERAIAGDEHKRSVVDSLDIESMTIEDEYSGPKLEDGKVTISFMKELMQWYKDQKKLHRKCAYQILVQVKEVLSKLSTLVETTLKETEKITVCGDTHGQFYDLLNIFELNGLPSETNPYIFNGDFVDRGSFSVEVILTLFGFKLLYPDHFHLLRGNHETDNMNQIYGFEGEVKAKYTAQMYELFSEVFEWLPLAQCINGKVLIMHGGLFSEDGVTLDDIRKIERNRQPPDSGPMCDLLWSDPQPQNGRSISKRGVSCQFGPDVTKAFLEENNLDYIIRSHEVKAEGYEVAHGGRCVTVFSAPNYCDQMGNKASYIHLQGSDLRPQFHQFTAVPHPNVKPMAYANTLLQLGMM
Numbers stand for hits; 0 = inactive; ? = inconclusive; - = not tested or not shown; + = active, no number.

SMILES | PP1 counter | Fh CTSL1 inh | HCV core dimer | Myeloid diff 2 | NadD inh | PP5 primary
O=C(N/N=C/C=C/c1ccc([N+](=O)[O-])cc1)c1cccs1 | 0 | 0 | 48.9 | 0 | 0 | 0
CC(Oc1ccc(Br)cc1)C(=O)N(Cc1ccccc1)c1c(N)n(Cc2ccccc2)c(=O)[nH]c1=O (centres undefined) | - | - | - | 0 | 0 | -
O=C1/C(=C\c2ccc(O)cc2)SC(=S)N1c1cccnc1 | 0 | 0 | 0 | 0 | 31.5 | 0
COc1ccc(S(=O)(=O)N(C)C)cc1NC(=O)COC(=O)C1CC1 | - | - | - | 0 | 0 | -
CCCCc1nnc(SCC(=O)NC2CCCCC2)n1C | 0 | 0 | 0 | - | 0 | 0
C=CCn1c(O)c(N=NC(=O)CNC(=O)/C=C/c2ccco2)c2ccccc21 | 0 | 0 | 49.0 | 0 | 0 | 0
CCN(CC)c1ccc(/C=C/c2cc(-c3ccccc3)c3ccccc3n2)cc1 | 0 | 0 | 0 | + | 0 | 0
Nc1ccc2nc3c(=O)n(CCc4ccccc4)c(=O)[nH]c3nc2c1 | 0 | 0 | 0 | + | 0 | 0
COc1ccc(N2CCN(C(=O)C3Cc4ccccc4CN3C(=O)c3ccccc3)CC2)cc1 (centres undefined) | 0 | 0 | 0 | + | 0 | 0
CCCCc1nc2sc3c(SCCN(C)C)ncnc3c2c2c1CCC2 | 0 | 0 | 0 | 0 | 0 | 0
C=C(NC(=O)C(=C)NC(=O)c1csc(C2=NC3c4csc(n4)C4NC(=O)c5csc(n5)C([C@@](C)(O)C(C)O)NC(=O)C5CSC(=N5)/C(=C\C)NC(=O)C(C(C)O)NC(=O)c5csc(n5)[C@]3(CC2)NC(=O)C(C)NC(=O)C(=C)NC(=O)C(C)NC(=O)C(C(C)CC)NC2C=Cc3c(C(C)O)cc(nc3C2O)C(=O)OC4C)n1)C(N)=O (some centres undefined) | 0 | 0 | 70 | - | - | 0
O=S(=O)(O)c1cc(O)c2cc(Nc3ccccc3)ccc2c1 | - | - | - | 0 | 0 | -
CC(C)CNC(=O)C1(C)CCCN1Cc1ccc(S(C)(=O)=O)cc1 (centres undefined) | - | - | - | 0 | 0 | -
CN(C)/C=C/C(=O)/C=C/c1cn(-c2ncc(C(F)(F)F)cc2Cl)c2ccccc12 | 0 | 0 | 58 | 0 | 0 | 0
CC1CCC(NC(=O)c2[nH]c(C(F)(F)F)nc2-c2ccccc2)CC1 (centres undefined) | - | - | - | 0 | 0 | -
C#CCN(C(=O)C1CCC(=O)N(CCc2cccc(F)c2)C1)C1CCCCC1 (centres undefined) | - | - | - | 0 | 0 | -
CC(C)c1nc2c(c(=O)c3ccccc3n2C)c(=O)n1CCc1ccccc1 | 0 | 0 | 0 | 0 | 0 | 0
O=C1C2C(c3ccccc3)CC=CC2[C@H](c2ccc3ccccc3c2)N1Cc1ccccc1 (some centres undefined) | 0 | 0 | 0 | 0 | 0 | 0
CCN1C(=O)[C@H]2[C@H]3CN=C(SCC(=O)c4ccccc4)N3[C@@](CC)(C(=O)OC)[C@H]2C1=O | - | - | - | 0 | 0 | -
CCOC(=O)CCCCCC(=O)Nc1ccc2c(c1)C(=O)N([C@@H](C)CO)C[C@H](C)[C@H](CN(C)C(=O)c1ccccc1)OCCCC[C@H](C)O2 | - | - | - | 0 | 0 | -
O=[N+]([O-])c1ccccc1S(=O)(=O)NCCSCc1ccco1 | 17 | - | - | 0 | 0 | 0
NC(=S)N/N=C/c1c[nH]c2ccccc12 | 0 | 102 | 0 | 0 | 0 | 0
CCCCCn1nc(C(=O)N(CC(C)C)c2c(N)n(CCCC)c(=O)[nH]c2=O)c2ccccc2c1=O | 0 | 0 | 0 | 0 | 0 | 0
Cn1c(N)c(N2CCCCC2)c(=O)n(CC(=O)Nc2cccc(C#N)c2)c1=O | - | - | - | 0 | 0 | -
NC1=NC(=Nc2cccc(S(N)(=O)=O)c2)c2ccccc21 | 0 | 0 | 0 | 0 | 0 | 0
SMILES | PP1 counter | Fh CTSL1 inh | HCV core dimer | Myeloid diff 2 | NadD inh | PP5 primary
Cc1ccc(C)n1-c1cc(S(=O)(=O)N2CCOCC2)ccc1N1CCCC1 | 0 | 0 | 0 | 0 | 35 | 0
COc1ccc2c(c1)c(CC(=O)Nc1ccccc1OC)c(C)n2C(=O)c1ccc(Cl)cc1 | 0 | 0 | 0 | 0 | 0 | 0
COc1cc(-c2noc(C)c2C(=O)NCCc2ccccc2)cc(OC)c1OC | - | - | - | 0 | 0 | -
Cc1ccc(NC(=O)CSc2nnc3n2CCCCC3)cc1S(=O)(=O)N1CCOCC1 | - | - | - | 0 | 0 | -
O=C(COC(=O)CNC(=O)C1CCCCC1)Nc1ccc2c(c1)OCCO2 | 0 | 34 | 0 | 0 | 0 | 0
CCn1c(COc2ccccc2C)nnc1SCC(=O)CC(=O)Nc1ccccc1 | 0 | 25 | 0 | 0 | 0 | 0
CC(C)c1ccc(O)c(NC(=O)c2cncc(Br)c2)c1 | 0 | 0 | 0 | 0 | 0 | 0
CCc1ccc(CN(Cc2cccnc2)C(=O)/C=C/c2ccc(OC)cc2)cc1 | 0 | 0 | 0 | + | 0 | 0
CN1/C(=C/C(=O)CSc2ccccc2C(=O)O)C(C)(C)c2ccccc21 | 0 | 0 | 0 | + | 0 | 0
CCCCOc1ccc2c(c1)/C(=C(\C(Cl)=C(Cl)Cl)[N+](=O)[O-])N2 | 0 | 0 | 0 | + | 0 | 0
C/C(=N\Nc1ccc(F)cc1F)c1ccc(F)cc1 | 0 | 0 | 53.7 | - | - | 0
Cc1ccc(C(C(=O)NC2CCCC2)N(C(=O)c2csnn2)c2cccc(F)c2)o1 (centres undefined) | 0 | 0 | 0 | 0 | 0 | 0
O=C(Nc1ncccc1O)c1cccc(S(=O)(=O)N2CCN(c3ccc(F)cc3)CC2)c1 | - | - | - | 0 | 0 | -
CCc1ccccc1OCC(=O)OCC(=O)Nc1cc(C)on1 | 17.1 | - | - | 0 | 0 | 0
Cc1onc(-c2ccccc2Cl)c1C(=O)N(Cc1nc(-c2ccccc2)no1)C1CCCCC1 | 0 | 0 | 0 | + | 0 | 0
O=C(COC(=O)/C=C/c1ccc(C(F)(F)F)cc1)NCC1CCCCC1 | 0 | 0 | 0 | 0 | 0 | 0
COc1cccc(NC(=O)C2(C)CCN2Cc2ccc3ccccc3c2)c1 (centres undefined) | - | - | - | 0 | 0 | -
Cc1nc2ccccc2c(=O)n1CCc1ccccc1 | 0 | 0 | 0 | 0 | 0 | 0
O=C(NC(c1ccc(Cl)cc1)c1cc(Cl)c2cccnc2c1O)c1cccnc1 (centres undefined) | 0 | 0 | 0 | 0 | 47 | 0
CCOC(=O)c1c(C)oc(/N=C/c2ccccc2O)c1C#N | 0 | 17 | 0 | 0 | 0 | 0
Cc1ncc2c(n1)-c1cc(F)ccc1SC2 | 0 | 0 | 0 | 0 | 0 | 0
CC(/C=N/NC(=O)c1cc(-c2ccccc2)nc2ccccc12)=C\c1ccco1 | 0 | 0 | 51 | ? | 0 | 0

Bioassay records (PubChem)
